Data on 8 molecules can be found in PMC4807855 (Bioorganic & medicinal chemistry, 2014).

Structures can show the parent of a compound that is named as a salt. A value given as a limit tells only on which side of the number the result lay.

The target of data set [1] is T1, PfENR (Plasmodium falciparum, UniProt Q9BJJ9). Briefly: PfENR substrate kinetics. The data set is classed as biochemical. The settings on record: without NAD+ preincubation; for Km / kcat: substrate varied, other substrate held constant.
The target of data set [2] is T1, PfENR. Nature of the data set: PfENR continuous inhibition assay. The data set is classed as biochemical. The settings on record: for PfENR inhibition in real-time assay: 25 μM of each candidate inhibitor, with and without NAD+ preincubation.
For data set [3], the target named is iodoacetamide-treated PfENR (Plasmodium falciparum, UniProt Q9BJJ9). Briefly: Celastrol inhibition of iodoacetamide-treated PfENR. The settings on record: celastrol 50 μM. In kind it is biochemical. In outline:
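PfENR alkylated with 1 mM iodoacetamide in 100 mM ammonium bicarbonate, 60 min, 25 °C, dark; excess reagent removed by desalting column. Treated enzyme preincubated 45 min at 25 °C with test compound (final 50 μM), 50 μM NAD+, 20 mM Tris/HCl pH 7.4, 150 mM NaCl and 0.01% Triton-X. Activity tested with and without DMSO (5% of volume).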

Data set [4] relates to chloroquine-sensitive P. falciparum NF. The settings on record: read-out: whole-cell IC50; cited from earlier work.
Data set [5] relates to whole-cell blood-stage P. falciparum. The settings on record: at 1 μM, cell culture; ref 33 (printed 32); cited from earlier work.
For data set [6], the target named is T1, PfENR. Briefly: Reversibility of celastrol binding. The settings on record: incubation at 5 times the IC50 (15 μM), 45 min, 25 °C. The data set is classed as biochemical.
A short description of data set [7]: Solubility under assay conditions. In kind it is physicochemical. The settings on record: PfENR assay reaction mixture.
Data set [8] deals with T1, PfENR. The settings on record: cited from earlier work.

As usually defined, the Km is the concentration of substrate that gives half-maximal velocity. What is called kcat is the number of substrate molecules converted per active site and unit of time at saturation. As to `NC(=O)C1=CN([C@@H]2O[C@H](COP(=O)(O)OP(=O)(O)OC[C@H]3O[C@@H](n4cnc5c(N)ncnc54)[C@H](O)[C@@H]3O)[C@@H](O)[C@H]2O)C=CC1` [NADH], on PfENR [1], the Michaelis-Menten constant (Km) stood at 240 ± 40 µM and the turnover number (kcat) was 3.8 ± 1.0 s⁻¹.
Consider `C/C=C/C/C=C/CCC(=O)[C@H]1O[C@H]1C(N)=O` [cerulenin (CR), cerulenin], for which the “PfENR inhibition in real-time assay” value on PfENR [2] is on record as “no PfENR inhibition”.
What is called IC50 is the concentration that gives 50% inhibition. As usually defined, the Ki is a measure of affinity in units of concentration, obtained from inhibition or displacement. The low end stands for tighter binding, the high end for weaker binding. On to `CC1=C(O)C(=O)C=C2C1=CC=C1[C@@]2(C)CC[C@@]2(C)[C@@H]3C[C@](C)(C(=O)O)CC[C@]3(C)CC[C@]12C` [compound 1, celastrol], for which the “inhibition of iodoacetamide-treated PfENR” value in data set [3] was “comparable to that of the untreated protein”. The IC50 was 560 µM in data set [4]; 3.4 µM on PfENR [2] (IC50, PfENR inhibition, in the presence of 0.01% Triton-X); roughly 5 µM against PfENR [2] (IC50 against PfENR (summary statement)); 5.9 µM against PfENR [2] (average IC50, PfENR inhibition, with NAD+ preincubation (50 μM, 45 min, 25 °C)); 4.7 µM on PfENR [2] (average IC50, PfENR inhibition, without NAD+ preincubation). The “growth inhibition of whole-cell blood-stage P. falciparum” value in data set [5] is listed as no less than 70%. For the same molecule, the “PfENR activity after incubation with inhibitor and 100-fold dilution” value on PfENR [6] is “identical to the DMSO control”. For the same molecule, the “IC50 against PfENR (summary statement)” value against PfENR [2] is reported as “low-micromolar range”. The affinity at PfENR [2] corresponds to a Ki of 5.3 µM. Also, the inhibition mechanism result on PfENR [2] (varied crotonyl-CoA at fixed NADH) was “noncompetitive inhibition”.
As a reminder, the solubility is the dissolved amount per volume that the medium holds. `CC[C@@]1(O)C[C@H](O[C@H]2C[C@H](N(C)C)[C@H](O[C@H]3C[C@H](O)[C@H](O[C@H]4CCC(=O)[C@H](C)O4)[C@H](C)O3)[C@H](C)O2)c2c(cc3c(c2O)C(=O)c2c(O)cccc2C3=O)[C@H]1C(=O)OC` [compound 2, aclacinomycin A (aclarubicin)]: the solubility in data set [7] is no more than 25 µM. In addition, the “PfENR inhibition in real-time assay” value on PfENR [2] was “increase in absorbance relative to the DMSO and cerulenin controls”.
As for `CC(C)=CCC[C@]1(C)C=Cc2c(O)c3c(c(CC=C(C)C)c2O1)O[C@]12C(=C[C@@H]4C[C@H]1C(C)(C)O[C@@]2(C/C=C(/C)C(=O)O)C4=O)C3=O` [compound 4, gambogic acid], the “PfENR inhibition in real-time assay” value at PfENR [2] is reported as “no ENR inhibition”.
As to `C/C=C/C(=O)SCCNC(=O)CCNC(=O)[C@H](O)C(C)(C)COP(=O)(O)OP(=O)(O)OC[C@H]1O[C@@H](n2cnc3c(N)ncnc32)[C@H](O)[C@@H]1OP(=O)(O)O` [crotonyl-CoA, crotonyl coenzyme A trilithium salt], on PfENR [1], the Michaelis constant (Km) amounted to 170 ± 60 µM, the kcat is 1.0 ± 0.2 s⁻¹ and the kcat/Km ratio stood at 6000 ± 1100 M⁻¹ s⁻¹.
Turning to `Oc1cc(Cl)ccc1Oc1ccc(Cl)cc1Cl` [triclosan (TCL), triclosan], on PfENR [8], the “PfENR inhibitor potency (literature)” value is on record as “picomolar”. The “PfENR inhibition in real-time assay” value at PfENR [2] is given as “no change in NADH consumption”.
On to dihydroergotoxine [compound 3], for which the “PfENR inhibition in real-time assay” value at PfENR [2] is “no ENR inhibition”.
